Experimental data as given in publication PMC4254804 (Nature communications, 2014).

Biological target: TopBP1 (Homo sapiens, UniProt Q92547)
Format: biochemical
Summary of the method: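 E. coli BL21-expressed (0.1 mM IPTG) TopBP1-BRCT7/8, GST cleaved off with PreScission, 2 μg preincubated with compound in NETN-A (50 mM NaCl, 1 mM EDTA, 20 mM Tris, 0.5% NP-40), 3 h, 4°C, rotating. Then 2 μg biotin-pS1159 peptide (non-phospho peptide control; streptavidin-Sepharose) or GST-p53-DBD (GST control; glutathione-Sepharose) added, 3 h, 4°C. Six NETN-B washes; SDS-PAGE, anti-TopBP1 immunoblot.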

TopBP1, sequence (Q92547 1264-1493 limits assumed): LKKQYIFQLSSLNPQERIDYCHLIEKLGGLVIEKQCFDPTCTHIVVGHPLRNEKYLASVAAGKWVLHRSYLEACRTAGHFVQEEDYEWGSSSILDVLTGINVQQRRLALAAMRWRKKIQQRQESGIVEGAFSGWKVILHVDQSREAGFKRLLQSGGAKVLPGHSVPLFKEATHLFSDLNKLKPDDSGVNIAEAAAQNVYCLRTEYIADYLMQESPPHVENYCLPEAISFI

O=C(O)CN(CC(=O)O)Cc1cc2c(cc1O)Oc1cc(O)c(CN(CC(=O)O)CC(=O)O)cc1C21OC(=O)c2ccccc21 [calcein]
Pulldown competition with purified proteins: biotin-pS1159 peptide streptavidin: submicromolar
